Assay results: ChEMBL document CHEMBL4346672, “Antimicrobial and KPC/AmpC inhibitory activity of functionalized benzosiloxaboroles” (Eur J Med Chem, 2019)
In brackets after ≈: the same amount, converted by molar mass. Activity calls are given as the source filed them. The calls are words filed in the database; no cut-off is given here.

Tested on: Staphylococcus aureus
Assay: Antibacterial activity against Staphylococcus aureus ATCC 6538P assessed as diameter of zone inhibition measured after 18 hrs by CLSI disc diffusion method
Type: functional
Conditions: not given
Summary of the method: (§1)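 Disc diffusion on Mueller-Hinton II agar. Compounds dissolved in DMSO. Strains stored at -80 °C and subcultured twice on tryptic soy agar before testing. Inhibition zones read after 35 °C, 18 h.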

| SMILES | diameter of the inhibition zone (DIZ) [mm] |
| --- | --- |
| C[Si]1(C)OB(O)c2cc(F)c(F)cc21 | 34 |

Tested on: Pseudomonas aeruginosa
Assay: Antibacterial activity against Pseudomonas aeruginosa ATCC 27853 measured after 18 hrs by CLSI broth dilution method
Type: functional
Conditions: ATCC 27853, 18 h
Summary of the method: (§2)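 Broth MIC in Mueller-Hinton II broth following CLSI, compounds dissolved in DMSO. Strains subcultured twice on tryptic soy agar before testing. Growth read after 35 °C, 18 h.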

| MIC [µg/mL] | SMILES |
| --- | --- |
| > 400 | C[Si]1(C)OB(O)c2cc(F)c(F)cc21 |

Tested on: Serratia marcescens
Assay: Antibacterial activity against Serratia marcescens ATCC 13880 measured after 18 hrs by CLSI broth dilution method
Type: functional
Conditions: ATCC 13880, 18 h
Summary of the method: as §2

| MIC [µg/mL] | SMILES |
| --- | --- |
| > 400 | C[Si]1(C)OB(O)c2cc(F)c(F)cc21 |

Tested on: not listed separately
Assay: Dissociation constant, pKa1 of compound in 0.1 M NaOH by potentiometric analysis
Type: physicochemical
Conditions: not given

| pKa | SMILES |
| --- | --- |
| 6.8 | C[Si]1(C)OB(O)c2cc(F)c(F)cc21 |

Tested on: Candida parapsilosis
Assay: Antifungal activity against Candida parapsilosis ATCC 22019 assessed as decrease in fungal cell growth at 0.78 to 12.5 mg/L incubated for 24 hrs by CLSI broth dilution method
Type: functional
Conditions: Lodderomyces parapsilosis, ATCC 22019, 24 h
Summary of the method: (§3)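 Yeast broth dilution in RPMI 1640 with 2% glucose, compounds in DMSO. Yeasts pre-grown on Sabouraud dextrose agar. Growth read after 35 °C, 24 h.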

| MIC [µg/mL] | SMILES |
| --- | --- |
| 100 (≈ 467 µM) | C[Si]1(C)OB(O)c2cc(F)c(F)cc21 |

Tested on: Meyerozyma guilliermondii
Assay: Antifungal activity against Candida guilliermondii IBA 155 assessed as decrease in fungal cell growth at 0.78 to 12.5 mg/L incubated for 24 hrs by CLSI broth dilution method
Type: functional
Conditions: IBA 155, 24 h
Summary of the method: as §3

| MIC [µg/mL] | SMILES |
| --- | --- |
| 6.25 (≈ 29.2 µM) | C[Si]1(C)OB(O)c2cc(F)c(F)cc21 |

Tested on: Candida albicans
Assay: Antifungal activity against Candida albicans ATCC 90028 assessed as diameter of zone inhibition incubated for 24 hrs by CLSI disc diffusion method
Type: functional
Conditions: not given
Summary of the method: (§4)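 Yeast disc diffusion on Mueller-Hinton agar supplemented with 2% glucose and 0.5 mg/L methylene blue. Compounds in DMSO. Yeasts subcultured on Sabouraud dextrose agar before testing. Zones read after 35 °C, 24 h.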

| SMILES | diameter of the inhibition zone (DIZ) [mm] |
| --- | --- |
| C[Si]1(C)OB(O)c2cc(F)c(F)cc21 | 16 |

Tested on: Candida parapsilosis
Assay: Antifungal activity against Candida parapsilosis ATCC 22019 assessed as diameter of zone inhibition incubated for 24 hrs by CLSI disc diffusion method
Type: functional
Conditions: not given
Summary of the method: as §4

| SMILES | diameter of the inhibition zone (DIZ) [mm] |
| --- | --- |
| C[Si]1(C)OB(O)c2cc(F)c(F)cc21 | 18 |

Tested on: Candida tropicalis
Assay: Antifungal activity against Candida tropicalis IBA 171 assessed as diameter of zone inhibition incubated for 24 hrs by CLSI disc diffusion method
Type: functional
Conditions: not given
Summary of the method: as §4

| SMILES | diameter of the inhibition zone (DIZ) [mm] |
| --- | --- |
| C[Si]1(C)OB(O)c2cc(F)c(F)cc21 | 13 |

Tested on: Meyerozyma guilliermondii
Assay: Antifungal activity against Candida guilliermondii IBA 155 assessed as diameter of zone inhibition incubated for 24 hrs by CLSI disc diffusion method
Type: functional
Conditions: not given
Summary of the method: as §4

| SMILES | diameter of the inhibition zone (DIZ) [mm] |
| --- | --- |
| C[Si]1(C)OB(O)c2cc(F)c(F)cc21 | 30 |

Tested on: Pichia kudriavzevii
Assay: Antifungal activity against Candida krusei ATCC 6258 assessed as diameter of zone inhibition incubated for 24 hrs by CLSI disc diffusion method
Type: functional
Conditions: not given
Summary of the method: as §4

| SMILES | diameter of the inhibition zone (DIZ) [mm] |
| --- | --- |
| C[Si]1(C)OB(O)c2cc(F)c(F)cc21 | 17 |

Tested on: Staphylococcus aureus
Assay: Antibacterial activity against Staphylococcus aureus ATCC 6538P measured after 18 hrs by CLSI broth dilution method
Type: functional
Conditions: not given
Summary of the method: as §2

| MIC [µg/mL] | SMILES |
| --- | --- |
| 50 (≈ 234 µM) | C[Si]1(C)OB(O)c2cc(F)c(F)cc21 |

Tested on: Enterococcus faecalis
Assay: Antibacterial activity against Enterococcus faecalis ATCC 29212 measured after 18 hrs by CLSI broth dilution method
Type: functional
Conditions: ATCC 29212, 18 h
Summary of the method: as §2

| MIC [µg/mL] | SMILES |
| --- | --- |
| 400 (≈ 1870 µM) | C[Si]1(C)OB(O)c2cc(F)c(F)cc21 |

Tested on: Enterococcus faecium
Assay: Antibacterial activity against Enterococcus faecium ATCC 6057 measured after 18 hrs by CLSI broth dilution method
Type: functional
Conditions: ATCC 6057, 18 h
Summary of the method: as §2

| MIC [µg/mL] | SMILES |
| --- | --- |
| 200 (≈ 934 µM) | C[Si]1(C)OB(O)c2cc(F)c(F)cc21 |

Tested on: Staphylococcus epidermidis
Assay: Antibacterial activity against Staphylococcus epidermidis ATCC 12228 assessed as diameter of zone inhibition measured after 18 hrs by CLSI disc diffusion method
Type: functional
Conditions: not given
Summary of the method: as §1

| SMILES | diameter of the inhibition zone (DIZ) [mm] |
| --- | --- |
| C[Si]1(C)OB(O)c2cc(F)c(F)cc21 | 28 |

Tested on: Enterococcus faecalis
Assay: Antibacterial activity against Enterococcus faecalis ATCC 29212 assessed as diameter of zone inhibition measured after 18 hrs by CLSI disc diffusion method
Type: functional
Conditions: not given
Summary of the method: as §1

| SMILES | diameter of the inhibition zone (DIZ) |
| --- | --- |
| C[Si]1(C)OB(O)c2cc(F)c(F)cc21 | inactive |

Tested on: Enterococcus faecium
Assay: Antibacterial activity against Enterococcus faecium ATCC 6057 assessed as diameter of zone inhibition measured after 18 hrs by CLSI disc diffusion method
Type: functional
Conditions: not given
Summary of the method: as §1

| SMILES | diameter of the inhibition zone (DIZ) |
| --- | --- |
| C[Si]1(C)OB(O)c2cc(F)c(F)cc21 | inactive |

Tested on: Bacillus subtilis
Assay: Antibacterial activity against Bacillus subtilis ATCC 6633 assessed as diameter of zone inhibition measured after 18 hrs by CLSI disc diffusion method
Type: functional
Conditions: not given
Summary of the method: as §1

| SMILES | diameter of the inhibition zone (DIZ) [mm] |
| --- | --- |
| C[Si]1(C)OB(O)c2cc(F)c(F)cc21 | 25 |

Tested on: Klebsiella pneumoniae
Assay: Antibacterial activity against Klebsiella pneumoniae ATCC 13883 measured after 18 hrs by CLSI broth dilution method
Type: functional
Conditions: ATCC 13883, 18 h
Summary of the method: as §2

| MIC [µg/mL] | SMILES |
| --- | --- |
| > 400 | C[Si]1(C)OB(O)c2cc(F)c(F)cc21 |

Tested on: Proteus mirabilis
Assay: Antibacterial activity against Proteus mirabilis ATCC 12453 measured after 18 hrs by CLSI broth dilution method
Type: functional
Conditions: ATCC 12453, 18 h
Summary of the method: as §2

| MIC [µg/mL] | SMILES |
| --- | --- |
| 400 (≈ 1870 µM) | C[Si]1(C)OB(O)c2cc(F)c(F)cc21 |

Tested on: Enterobacter cloacae
Assay: Antibacterial activity against Enterobacter cloacae DSM 6234 measured after 18 hrs by CLSI broth dilution method
Type: functional
Conditions: DSM 6234, 18 h
Summary of the method: as §2

| MIC [µg/mL] | SMILES |
| --- | --- |
| > 400 | C[Si]1(C)OB(O)c2cc(F)c(F)cc21 |

Tested on: Bordetella bronchiseptica
Assay: Antibacterial activity against Bordetella bronchiseptica ATCC 4617 measured after 18 hrs by CLSI broth dilution method
Type: functional
Conditions: ATCC 4617, 18 h
Summary of the method: as §2

| MIC [µg/mL] | SMILES |
| --- | --- |
| 400 (≈ 1870 µM) | C[Si]1(C)OB(O)c2cc(F)c(F)cc21 |

Tested on: Acinetobacter baumannii
Assay: Antibacterial activity against Acinetobacter baumannii ATCC 19606 measured after 18 hrs by CLSI broth dilution method
Type: functional
Conditions: ATCC 19606, 18 h
Summary of the method: as §2

| MIC [µg/mL] | SMILES |
| --- | --- |
| > 400 | C[Si]1(C)OB(O)c2cc(F)c(F)cc21 |

Tested on: Stenotrophomonas maltophilia
Assay: Antibacterial activity against Stenotrophomonas maltophilia ATCC 13637 measured after 18 hrs by CLSI broth dilution method
Type: functional
Conditions: ATCC 13637, 18 h
Summary of the method: as §2

| MIC [µg/mL] | SMILES |
| --- | --- |
| 400 (≈ 1870 µM) | C[Si]1(C)OB(O)c2cc(F)c(F)cc21 |

Tested on: Burkholderia cepacia
Assay: Antibacterial activity against Burkholderia cepacia ATCC 25416 measured after 18 hrs by CLSI broth dilution method
Type: functional
Conditions: ATCC 25416, 18 h
Summary of the method: as §2

| MIC [µg/mL] | SMILES |
| --- | --- |
| > 400 | C[Si]1(C)OB(O)c2cc(F)c(F)cc21 |

Tested on: Escherichia coli
Assay: Antibacterial activity against Escherichia coli ATCC 25922 assessed as diameter of zone inhibition measured after 18 hrs by CLSI disc diffusion method
Type: functional
Conditions: not given
Summary of the method: as §1

| SMILES | diameter of the inhibition zone (DIZ) |
| --- | --- |
| C[Si]1(C)OB(O)c2cc(F)c(F)cc21 | inactive |

Tested on: Proteus mirabilis
Assay: Antibacterial activity against Proteus mirabilis ATCC 12453 assessed as diameter of zone inhibition measured after 18 hrs by CLSI disc diffusion method
Type: functional
Conditions: not given
Summary of the method: as §1

| SMILES | diameter of the inhibition zone (DIZ) |
| --- | --- |
| C[Si]1(C)OB(O)c2cc(F)c(F)cc21 | inactive |

Tested on: Acinetobacter baumannii
Assay: Antibacterial activity against Acinetobacter baumannii ATCC 19606 assessed as diameter of zone inhibition measured after 18 hrs by CLSI disc diffusion method
Type: functional
Conditions: not given
Summary of the method: as §1

| SMILES | diameter of the inhibition zone (DIZ) |
| --- | --- |
| C[Si]1(C)OB(O)c2cc(F)c(F)cc21 | inactive |

Tested on: Burkholderia cepacia
Assay: Antibacterial activity against Burkholderia cepacia ATCC 25416 assessed as diameter of zone inhibition measured after 18 hrs by CLSI disc diffusion method
Type: functional
Conditions: not given
Summary of the method: as §1

| SMILES | diameter of the inhibition zone (DIZ) |
| --- | --- |
| C[Si]1(C)OB(O)c2cc(F)c(F)cc21 | inactive |

Tested on: Bordetella bronchiseptica
Assay: Antibacterial activity against Bordetella bronchiseptica ATCC 4617 assessed as diameter of zone inhibition measured after 18 hrs by CLSI disc diffusion method
Type: functional
Conditions: not given
Summary of the method: as §1

| SMILES | diameter of the inhibition zone (DIZ) |
| --- | --- |
| C[Si]1(C)OB(O)c2cc(F)c(F)cc21 | inactive |

Tested on: Escherichia coli
Assay: Antibacterial activity against Escherichia coli ATCC 25922 assessed as fold reduction of MIC in presence of efflux pump inhibitor PAbetaN incubated for 18 hrs by CLSI broth microdilution method
Type: functional
Conditions: not given
Summary of the method: (§5)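 MICs determined with and without PAβN at 50 mg/L in Mueller-Hinton broth containing 1 mM MgSO₄. 2-fold serial dilutions per CLSI. Fold change taken from the paired MICs after 35 °C, 18 h.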

| SMILES | fold change (FC) |
| --- | --- |
| C[Si]1(C)OB(O)c2cc(F)c(F)cc21 | 32 |

Tested on: Klebsiella pneumoniae
Assay: Antibacterial activity against Klebsiella pneumoniae ATCC 13883 assessed as fold reduction of MIC in presence of efflux pump inhibitor PAbetaN incubated for 18 hrs by broth microdilution method
Type: functional
Conditions: not given
Summary of the method: as §5

| SMILES | fold change (FC) |
| --- | --- |
| C[Si]1(C)OB(O)c2cc(F)c(F)cc21 | 4 |

Tested on: Proteus mirabilis
Assay: Antibacterial activity against Proteus mirabilis ATCC 12453 assessed as fold reduction of MIC in presence of efflux pump inhibitor PAbetaN incubated for 18 hrs by broth microdilution method
Type: functional
Conditions: not given
Summary of the method: as §5

| SMILES | fold change (FC) |
| --- | --- |
| C[Si]1(C)OB(O)c2cc(F)c(F)cc21 | 2 |

Tested on: Stenotrophomonas maltophilia
Assay: Antibacterial activity against Stenotrophomonas maltophilia ATCC 13637 assessed as fold reduction of MIC in presence of efflux pump inhibitor PAbetaN incubated for 18 hrs by broth microdilution method
Type: functional
Conditions: not given
Summary of the method: as §5

| SMILES | fold change (FC) |
| --- | --- |
| C[Si]1(C)OB(O)c2cc(F)c(F)cc21 | 16 |

Tested on: Klebsiella pneumoniae
Conditions: ATCC 13883

| SMILES | DIZ |
| --- | --- |
| C[Si]1(C)OB(O)c2cc(F)c(F)cc21 | inactive |

Tested on: Serratia marcescens
Conditions: ATCC 13880

| SMILES | DIZ |
| --- | --- |
| C[Si]1(C)OB(O)c2cc(F)c(F)cc21 | inactive |
